Assay results taken from ChEMBL document CHEMBL1166007, “Anti-AIDS agents 82: synthesis of seco-(3'R,4'R)-3',4'-di-O-(S)-camphanoyl-(+)-cis-khellactone (DCK) derivatives as novel anti-HIV agents” (Bioorg Med Chem, 2010).
Activity calls are given as the source filed them. No cut-off for these calls is given here.

Columns and labels:
[1] = system: MT4; experiment: Cytotoxicity against human MT4 cells after 4 days by XTT assay; format: cell-based; conditions: MT4, 96 h
[2] = Therapeutic index, ratio of IC50 for human MT4 cells to EC50 for HIV1 NL4-3 infected in human MT4 cells; format: cell-based; conditions: read-out: Ratio IC50/EC50
Summary of the method: (§1)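 HIV-1 NL4-3 or RTMDR (multi-RT inhibitor-resistant) virus infected MT-4 cells at MOI 0.001 in 96-well culture. On day 4 post-infection, culture supernatants were collected and p24 was measured by ELISA. TI = IC50/EC50. Values are averages of at least three separate experiments. Top tested concentration 20 μM.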

[3] = system: Human immunodeficiency virus 1; experiment: Antiviral activity against HIV1 NL4-3 infected in human MT4 cells assessed as inhibition of viral p24 antigen production after 4 days by ELISA; format: functional, organism-based; conditions: Human immunodeficiency virus 1, NL4-3, MT4, 96 h; summary of the method: as §1
[4] = system: MT2; experiment: Cytotoxicity against human MT2 cells after 6 days by XTT assay; format: cell-based; conditions: MT2, 144 h
[5] = system: Human immunodeficiency virus 1; experiment: Antiviral activity against HIV1 3B infected in human MT2 cells assessed as inhibition of viral p24 antigen production after 6 days by ELISA; format: functional, organism-based; conditions: Human immunodeficiency virus 1, 3B, MT2, 144 h
Summary of the method: (§2)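 Human T-cell MT-2 line kept with L-glutamine at 37 °C and 5% CO2. Compounds were dissolved in DMSO and screened at final 100, 20, 4 and 0.8 μg/mL, with a highest tested concentration of 20 μM. Medium was changed on days 1 and 4. Supernatant p24 was measured by antigen capture on day 6.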

[6] = Therapeutic index, ratio of IC50 for human MT2 cells to EC50 for HIV1 3B infected in human MT2 cells; format: cell-based; conditions: read-out: Ratio IC50/EC50
[7] = system: Human immunodeficiency virus 1; experiment: Antiviral activity against HIV1 3B infected in […] assessed as inhibition of viral p24 antigen production at 20 uM after 6 days by ELISA; format: functional, organism-based
Summary of the method: as §2, with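 “μM. Wells received […] at 3 × 10^5 cells/mL plus HIV-1 IIIB inoculum of 125 TCID50.” for “μM.”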

[8] = system: Human immunodeficiency virus; experiment: Antiviral activity against multi-RT inhibitor-resistant HIV infected in human MT4 cells assessed as inhibition of viral p24 antigen production after 4 days by ELISA; format: functional, organism-based; conditions: Human immunodeficiency virus 1, MT4, 96 h; summary of the method: as §1
[9] = Therapeutic index, ratio of IC50 for human MT4 cells to EC50 for multi-RT inhibitor-resistant HIV infected in human MT4 cells; format: cell-based; conditions: read-out: Ratio IC50/EC50; summary of the method: as §1

Question: Which results are given for `Cc1cc(=O)oc2c(CN(C)C(=O)[C@@]34CC[C@@](C)(C(=O)O3)C4(C)C)c(OC(C)C)ccc12`?
Answer: IC50 [1]: 56.6 µM; selectivity ratio [2]: 8; EC50 [3]: 5.66 µM

Question: What does the source list for `CCOc1c(C(C)=O)ccc2c1[C@@H](OC(=O)[C@@]13CC[C@@](C)(C(=O)O1)C3(C)C)[C@@H](OC(=O)[C@@]13CC[C@@](C)(C(=O)O1)C3(C)C)C(C)(C)O2`?
Answer: IC50 [4]: 39.6 µM; EC50 [5]: 0.19 µM; selectivity ratio [6]: 208

Question: Which results are given for `CC(=O)c1ccc2c(c1C)[C@@H](OC(=O)[C@@]13CC[C@@](C)(C(=O)O1)C3(C)C)[C@@H](OC(=O)[C@@]13CC[C@@](C)(C(=O)O1)C3(C)C)C(C)(C)O2`?
Answer: IC50 [4]: 39.6 µM; inhibition [7]: inactive

Question: What does the source list for `Cc1cc(=O)oc2cc(OC(C)(C)[C@@H](COC(=O)[C@@]34CC[C@@](C)(C(=O)O3)C4(C)C)OC(=O)[C@@]34CC[C@@](C)(C(=O)O3)C4(C)C)ccc12`?
Answer: IC50 [4]: 39.2 µM; IC50 [1]: 20 µM; EC50 [8]: 20 µM; inhibition [7]: inactive; EC50 [3]: > 20 µM

Question: With `Cc1cc(=O)oc2c(CSC(=O)[C@@]34CC[C@@](C)(C(=O)O3)C4(C)C)c(OC(C)C)ccc12` as the molecule, how does the IC50 [1] read?
Answer: Its IC50 is 56.2 µM.

Question: And the selectivity ratio [2]?
Answer: Its selectivity ratio is 12.

Question: What about the EC50 [3] of the same molecule?
Answer: Its EC50 is 4.67 µM.

Question: Which IC50 [1] does the source give for `COC(=O)COc1ccc2c(C)cc(=O)oc2c1COC(=O)[C@@]12CC[C@@](C)(C(=O)O1)C2(C)C` here?
Answer: The IC50 was 54.5 µM.

Question: What about the selectivity ratio [2] of the same molecule?
Answer: The selectivity ratio was 1.22.

Question: What about the EC50 [3] of the same molecule?
Answer: Its EC50 is > 44.6 µM.

Question: Which selectivity ratio [9] does the source give for `CCc1cc(=O)c2ccc3c(c2o1)[C@@H](OC(=O)[C@@]12CC[C@@](C)(C(=O)O1)C2(C)C)[C@@H](OC(=O)[C@@]12CC[C@@](C)(C(=O)O1)C2(C)C)C(C)(C)O3` here?
Answer: Its selectivity ratio is 69.9.

Question: What about the IC50 [1] of the same molecule?
Answer: Its IC50 is 9.27 µM.

Question: What about the EC50 [8] of the same molecule?
Answer: Its EC50 is 0.133 µM.

Question: What about the EC50 [3] of the same molecule?
Answer: The EC50 was 0.08 µM.

Question: What does the source list for `COc1ccc(N(Cc2c(OC(C)C)ccc3c(C)cc(=O)oc23)C(=O)[C@@]23CC[C@@](C)(C(=O)O2)C3(C)C)cc1`?
Answer: IC50 [1]: 34.7 µM; selectivity ratio [2]: 15; EC50 [3]: 4.69 µM

Question: What does the source list for `Cc1cc(=O)oc2c(CNC(=O)[C@@]34CC[C@@](C)(C(=O)O3)C4(C)C)c(OC(C)C)ccc12`?
Answer: IC50 [1]: 25 µM; selectivity ratio [2]: 1; EC50 [3]: > 25 µM

Question: With `Cc1cn([C@H]2CC(N=[N+]=[N-])[C@@H](CO)O2)c(=O)[nH]c1=O` (single isomer, unassigned) [ZIDOVUDINE] as the molecule, how does the EC50 [5] read?
Answer: Its EC50 is 0.044 µM.

Question: For `Cc1cc(=O)oc2c([C@H](C)OC(=O)[C@@]34CC[C@@](C)(C(=O)O3)C4(C)C)c(OC(C)C)ccc12`, which IC50 [4] is on record?
Answer: Its IC50 is 56.5 µM.

Question: And the IC50 [1]?
Answer: The IC50 was 20 µM.

Question: What about the EC50 [8] of the same molecule?
Answer: The EC50 was 20 µM.

Question: And the inhibition [7]?
Answer: The inhibition was “inactive”.

Question: And the EC50 [3]?
Answer: The EC50 was > 20 µM.

Question: Which results are given for `COc1ccc2c(C)cc(=O)oc2c1COC(=O)[C@@]12CC[C@@](C)(C(=O)O1)C2(C)C`?
Answer: IC50 [1]: 62.4 µM; selectivity ratio [2]: 1.71; EC50 [3]: > 36.6 µM

Question: Which IC50 [4] does the source give for `Cc1cc(=O)oc2c3c(ccc12)OC(C)(C)[C@H](OC(=O)[C@@]12CC[C@@](C)(C(=O)O1)C2(C)C)[C@@H]3OC(=O)[C@@]12CC[C@@](C)(C(=O)O1)C2(C)C` here?
Answer: The IC50 was 39.2 µM.

Question: And the EC50 [5]?
Answer: The EC50 was 0.126 µM.

Question: What about the selectivity ratio [6] of the same molecule?
Answer: Its selectivity ratio is 301.

Question: With `CCOc1ccc2c(C)cc(=O)oc2c1COC(=O)[C@@]12CC[C@@](C)(C(=O)O1)C2(C)C` as the molecule, how does the IC50 [1] read?
Answer: The IC50 was 60.3 µM.

Question: What about the selectivity ratio [2] of the same molecule?
Answer: Its selectivity ratio is 1.87.

Question: What about the EC50 [3] of the same molecule?
Answer: The EC50 was > 32.3 µM.

Question: What does the source list for `Cc1cc(=O)oc2c([C@H](COC(=O)[C@@]34CC[C@@](C)(C(=O)O3)C4(C)C)OC(=O)[C@@]34CC[C@@](C)(C(=O)O3)C4(C)C)c(OC(C)C)ccc12`?
Answer: IC50 [4]: 39.2 µM; IC50 [1]: 20 µM; EC50 [8]: 20 µM; inhibition [7]: inactive; EC50 [3]: > 20 µM
